Compound activity deposited in PubChem BioAssay by Johns Hopkins Ion Channel Center.
MrgX1 agonist: agonists of human MrgX1 receptor. Q96LB2. MrgX1-HEK293 cells, Fluo-4 calcium fluorescence, agonist mode; active compounds read high. B-score at 10 µM. 310,000 compounds, 0.44% hits;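 active = calcium response B-score plate-corrected fluorescence ratio at least 3 library SD, with starting fluorescence B-score inside 5 SD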
Target sequence (Q96LB2 whole entry, looked up): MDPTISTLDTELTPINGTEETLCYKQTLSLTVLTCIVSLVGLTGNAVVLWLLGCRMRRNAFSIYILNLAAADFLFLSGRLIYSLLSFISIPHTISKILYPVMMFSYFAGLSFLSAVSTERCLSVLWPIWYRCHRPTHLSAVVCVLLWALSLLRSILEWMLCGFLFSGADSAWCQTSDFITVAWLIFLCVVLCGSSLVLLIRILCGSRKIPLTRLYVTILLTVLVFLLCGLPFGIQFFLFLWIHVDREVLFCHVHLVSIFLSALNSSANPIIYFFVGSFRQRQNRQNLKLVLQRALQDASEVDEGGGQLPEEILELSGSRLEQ
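Material: HEK293 cells stably expressing human MrgX1 receptor | Quantity: 15,000 cells per well | Times: Cells plated overnight, dye loaded 0.5 h 37 °C, 0.5 h room temperature | Measured by: Kinetic Fluo-4 NW fluorescence of intracellular calcium | Control set: Positive and negative controls per plate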
RGS4 block: human RGS4 inhibition. 310,000 compounds, 0.45% hits. HEK293 M3R/RGS4 inducible, Fluo-4 calcium flux; active compounds read high; triggered by carbachol at its EC20. P49798. B-score at 10 µM;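 active = B-score, a plate-corrected calcium signal, over three deviations above library mean, with baseline fluorescence within five deviations of library mean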;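 also: RGS4 expression induced by doxycycline in cells with stable M3 receptor; B-score is computed from the integrated fluorescence ratio over baseline after carbachol; higher B-score means a larger calcium signal and so more RGS4 inhibition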
Target sequence (P49798 whole entry, looked up): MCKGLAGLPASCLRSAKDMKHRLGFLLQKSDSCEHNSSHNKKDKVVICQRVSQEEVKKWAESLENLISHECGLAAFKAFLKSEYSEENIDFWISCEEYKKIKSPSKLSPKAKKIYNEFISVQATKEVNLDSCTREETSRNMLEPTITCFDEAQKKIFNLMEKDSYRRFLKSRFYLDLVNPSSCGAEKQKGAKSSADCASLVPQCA
RGS4 pot: potentiators or activators of RGS4; B-score at 10 µM; HEK293 M3R/inducible RGS4, carbachol calcium flux Fluo4; active compounds read low; 310,000 compounds, 0.92% hits;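 active = B-score of the integrated calcium signal more than 4 SD below the library mean, with starting fluorescence not abnormally high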;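 also: negative B-score means reduced calcium response which marks RGS4 activation or potentiation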
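System: HEK293 FlpIn-TREx cells, stable M3R, doxycycline-inducible RGS4. Timing: overnight RGS4 induction, 30 min dye load 37 °C, 20 min compound RT. Also added: carbachol, ECmax concentration. Measured by: Fluo4 fluorescence kinetic imaging of calcium. Evaluation: integrated calcium ratio converted to B score.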
MrgX1 antagonist: human MrgX1 receptor antagonism, primary screen | Q96LB2 | 310,000 compounds, 1.3% hits | MRGX1-HEK293 calcium flux, Fluo-4, BAM8-22 antagonism; active compounds read low | AID 588676 | B-score at 10 µM;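 active = calcium-response B-score plate-corrected more than 3 library SD below zero, starting fluorescence within 5 deviations, no agonist response on first addition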;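 also: peak minus trough fluorescence over baseline after final BAM8-22 challenge near maximal dose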
MrgX1 allo act: allosterically activates human MrgX1 receptor signaling. 310,000 compounds, 0.63% hits. Q96LB2. B-score at 10 µM. MrgX1-HEK293, Fluo-4 calcium flux, FDSS; active compounds read high;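 active = plate-corrected calcium response at least 3 library SD above typical, normal starting fluorescence, not activating the receptor alone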;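 also: compound read alongside a low EC10 to EC30 dose of BAM8-22 agonist; peak minus trough fluorescence over baseline measured at the second addition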
MrgX1 antag conf: reconfirmed antagonist of human MrgX1 receptor signaling; AID 602420; 2,300 compounds, 19% hits; shares compounds with MrgX1 antagonist; MrgX1-HEK293, BAM8-22 calcium flux, Fluo-4; active compounds read low; remaining BAM8-22 calcium response % of control (active compounds read low), % at 10 µM;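 active = remaining agonist calcium response no higher than 100% minus 3 SD of agonist-only control wells, with starting fluorescence near control levels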;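 also: agonist BAM8-22 given at a near maximal EC90 to ECmax level; peak minus minimum fluorescence divided by baseline after agonist addition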
HEK293 Ca flux: counter-screen for MrgX1 antagonists: effect in parental HEK293 cells; Fluo-4 calcium fluorescence, FDSS; 4,000 compounds, 2% hits; shares compounds with MrgX1 antagonist; fluorescence ratio F(max-min)/F0 at 10 µM;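 active = duplicate-averaged calcium fluorescence ratio at least three times the standard deviation of buffer wells, a nonspecific response in parental cells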
HEK293 Ca counter: MrgX1 allosteric activator counter-screen hit in parental HEK293 cells; shares compounds with MrgX1 antagonist; parental HEK293 calcium flux, Fluo-4 fluorescence ratio; active compounds read high; fluorescence ratio F(max-min)/F0 at 10 µM; 4,000 compounds, 0.4% hits; AID 624114;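 active = calcium fluorescence ratio, averaged over duplicates, at least 3 SD of the buffer-well ratio, meaning a nonspecific response in receptor-free cells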;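 also: untransfected parental HEK293 lacking MrgX1 used as counterscreen for MrgX1 allosteric activators; fluorescence change taken during the second addition on a kinetic imager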
HEK293 Ca cntr2: activity in parental HEK293 cells lacking MrgX1 receptor; 4,000 compounds, 8.7% hits; Fluo-4 calcium fluorescence (FDSS); active compounds read high; AID 624115; fluorescence ratio F(max-min)/F0 at 10 µM; shares compounds with MrgX1 antagonist;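 active = calcium fluorescence ratio at least three times the spread of buffer wells, meaning a non-specific response in parental cells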
The depositor's hits bear a star; i = inactive; x = no result given. This is a sample that favours compounds with a hit; in the whole collection about 3.5% have one here.

SMILES | MrgX1 agonist | RGS4 block | RGS4 pot | MrgX1 antagonist | MrgX1 allo act | MrgX1 antag conf | HEK293 Ca flux | HEK293 Ca counter | HEK293 Ca cntr2
c1ccc(CCNc2ncnc3nc[nH]c23)cc1 | i | i | i | i | i | x | x | x | x
COc1cccc(Nc2nc(NCC3CCCO3)c3ccccc3n2)c1 (stereo not given) | i | i | i | -6.1* | i | 20%* | i | i | i
O=C(c1ccc(S(=O)(=O)N2CCOCC2)cc1)N1CCN(c2cccc(Cl)c2)CC1 | i | i | i | i | i | x | x | x | x
Cc1cccc(-n2ncc3c2CCCC3NC(=O)C2CCOCC2)c1C (stereo not given) | i | i | i | -5.2* | i | 74%* | i | i | i
Cc1ccc(-n2ncc3c(N4CCCC4)ncnc32)c(C)c1 | i | i | i | i | i | x | x | x | x
O=[N+]([O-])c1ccc(/C=N/Nc2nc(NCc3ccccc3)nc(N3CCOCC3)n2)cc1 | i | i | i | i | i | x | x | x | x
COc1ccccc1NC(=O)CN(Cc1ccco1)C(=O)c1cc2ccccc2o1 | i | i | i | i | i | x | x | x | x
C=CCOc1ccc(C2C(C(=O)c3ccco3)=C(O)C(=O)N2c2nnc(C)s2)cc1 (stereo not given) | i | i | i | -5* | i | i | i | i | i
COC(=O)c1c(N)sc(C(C)=O)c1C | i | i | i | -8.4* | i | i | i | i | i
COc1ccc(C(=O)N/C(=C/c2ccc(Cl)cc2)C(=O)Nc2ccc(C(=O)O)cc2)cc1 | i | i | i | i | i | x | x | x | x
NC(=O)CSc1nnc(Cc2ccc3c(c2)OCO3)n1C1CCCCC1 | i | i | i | -4.6* | i | i | i | i | 55*
CN(C)S(=O)(=O)Oc1cccc(C(=O)Nc2ccccc2Cl)c1 | i | i | i | i | i | x | x | x | x
CCCn1cc(SCC(=O)NCc2ccco2)c2ccccc21 | i | i | i | -9* | i | i | i | i | i
c1ccc2c(c1)[nH]c1c(N3CCC4(CC3)OCCO4)ncnc12 | i | i | i | i | i | x | x | x | x
COc1ccc(-c2csc(NC(=O)c3ccccc3NS(=O)(=O)c3ccc(F)c(F)c3)n2)cc1 | i | i | i | -6.5* | i | 63%* | i | i | 51*
C[C@@]12C(=O)Nc3cc(F)ccc3C(=O)N1[C@H]1c3ccccc3OC[C@@H]1[C@@H]2c1ccccc1 | i | x | x | -6.2* | i | 82%* | i | i | i
COc1ccc(NC(=O)Cn2nnc(-c3ccccc3NC(=O)c3cccs3)n2)cc1 | i | i | i | -7* | i | i | i | i | i
CCc1ccc(NC(=O)c2cnc(N3CCN(c4ccccn4)CC3)c3ccccc23)cc1 | i | i | -7.2* | -7.1* | i | 60%* | i | i | i
CN(C)/C=N/c1nc(-c2ccc3c(c2)OCO3)cs1 | i | i | i | -6.4* | i | i | i | i | i
Cc1nnc(NC(=O)c2ccc(C)c(S(=O)(=O)N3CCOCC3)c2)s1 | i | i | i | i | i | x | x | x | x
COc1cccc(C2=Nn3c(nnc3-c3ccccc3O)SC2)c1 | i | i | i | i | i | x | x | x | x
CCc1nonc1NC(=O)COc1cc(C)c(Cl)c(C)c1 | i | i | i | i | i | x | x | x | x
CCN(CC)S(=O)(=O)c1ccc(NC(=O)COC(=O)c2ccc(NC(=O)CC#N)cc2)cc1 | i | i | i | i | i | x | x | x | x
COc1ccc(C(=O)CSc2nnc(CN3CCCC3)n2-c2ccc(F)cc2)c(OC)c1 | i | i | i | i | i | x | x | x | x
